According to ChEMBL document CHEMBL1144899, “Influence of phenyl ring disubstitution on bisbenzimidazole and terbenzimidazole cytotoxicity: synthesis and biological evaluation as radioprotectors” (2003):
Where “and” joins values, the source holds several entries; their conditions need not be identical. Equal entries are not always repeated.

Tests used:
[1] = In Vitro Cytotoxicity against BMG-1 (Human brain malignant glioma cell line with a DNA index of 0.96; wild type TP 53) using MTT assay at 10 uM at 72 hours; format: functional
Summary of the method: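 Then MTT at 0.5 mg/mL final for 2 h at 37 °C; formazan dissolved in DMSO; absorbance read at 570 nm against 630 nm reference; results as percent survival.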

[2] = In Vitro Cytotoxicity against BMG-1 (Human brain malignant glioma cell line with a DNA index of 0.96; wild type TP 53) using Macrocolony assay (clonogenicity) at 100 uM at 72 hours; format: functional; conditions: read-out: Survival
[3] = (§1) In Vitro Cytotoxicity against BMG-1 (Human glioma cell line with a DNA index of 0.96; wild type TP 53) using Irradiation procedures followed by Macrocolony assay at 10 Gy and 10 (uM); format: functional
Summary of the method: (§2)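 Exponential BMG-1 (24 h after plating) given 10 μM drug 1 h before irradiation. Co-60 gamma rays at room temperature in growth medium, 0.5–1.2 Gy/min, at 2, 5 or 10 Gy. Cells plated for macrocolony assay, 8–10 days at 37 °C in 5% CO2; crystal violet-stained colonies >50 cells counted; survival as percent of irradiated control at each dose.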

[4] = In Vitro Cytotoxicity against BMG-1 (Human glioma cell line with a DNA index of 0.96; wild type TP 53) using Irradiation procedures followed by Macrocolony assay at 2 Gy and 10 (uM); format: functional; summary of the method: as §2
[5] = In Vitro Cytotoxicity against BMG-1 (Human glioma cell line with a DNA index of 0.96; wild type TP 53) using Irradiation procedures followed by Macrocolony assay at 5Gy and 10 (uM); format: functional; summary of the method: as §2
[6] = tested on: Nucleic Acid; test: DNA binding property using 100(uM) of calf thymus DNA (CTDNA) and at 10(uM) was determined; format: nucleic-acid assay; conditions: Bos taurus
Summary of the method: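 Calf thymus DNA (100 μM) with ligand at drug/DNA ratio r = 0.1 (10 μM drug) in 2 mM sodium cacodylate buffer, equilibrated 25 min. Thermal melting by absorbance at 260 nm, heated 25 to 100 °C at 0.5 °C/min; Tm taken as the midpoint of normalized curves, ΔTm relative to DNA alone. UV absorption (200–500 nm) and fluorescence emission spectra also recorded.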

[7] = tested on: Nucleic Acid; test: DNA binding property using 100(uM) of calf thymus DNA (CTDNA) and at 100(uM) was determined; format: nucleic-acid assay; conditions: Bos taurus
[8] = Percent cell kill against BMG-1 (Human brain malignant glioma cell line with a DNA index of 0.96; wild type TP 53) at 1 hour incubation at 10 (uM)
[9] = Percent cell kill against BMG-1 (Human brain malignant glioma cell line with a DNA index of 0.96; wild type TP 53) at 1 hour incubation at 100 (uM)
[10] = In Vitro Cytotoxicity against BMG-1 (Human brain malignant glioma cell line with a DNA index of 0.96; wild type TP 53) using MTT assay at 100 uM at 24 hours
[11] = species on record: Homo sapiens; test: In Vitro Cytotoxicity against BMG-1 (Human glioma cell line with a DNA index of 0.96; wild type TP 53) using MTT assay at 100 uM at 72 hours; No effect on the proliferation kinetics of BMG-1 cells.; format: functional, cell-based
[12] = In Vitro Cytotoxicity against BMG-1 (Human brain malignant glioma cell line with a DNA index of 0.96; wild type TP 53) using Macrocolony assay at 10 uM […]; format: functional
Summary of the method: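 BMG-1 glioma cells in DMEM with 5% fetal calf serum at 37 °C, exponential phase, 24 h after plating. Drug (0.1, 1, 10 or 100 μM) given for 1 h, then washed off. 200–1200 cells plated and grown 8–10 days at 37 °C in 5% CO2. Colonies fixed in methanol and stained with crystal violet; colonies over 50 cells counted and expressed as percent of control.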

[13] = as §1; format: functional; remark: listed apart in the source
Summary of the method: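 Exponentially growing BMG-1 cells, 24 h after plating, given 10 μM ligand 1 h before irradiation. Co-60 gamma irradiation (2, 5 or 10 Gy) at room temperature in growth medium at 0.5–1.2 Gy/min. Cells then plated and colonies of more than 50 cells counted after 8–10 days. Survival expressed as percent of cells irradiated at the same dose without ligand.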

[14] = In Vitro Cytotoxicity against BMG-1 (Human glioma cell line with a DNA index of 0.96; wild type TP 53) using Irradiation procedures followed by Macrocolony assay at 5Gy and 10 (uM) at 24 hr; format: functional; conditions: in the assay text read “growth kinetics” for “Macrocolony assay”
[15] = In Vitro Cytotoxicity against BMG-1 (Human glioma cell line with a DNA index of 0.96; wild type TP 53) using Macrocolony assay (clonogenicity) at 100 uM at 72 hours; format: functional; conditions: read-out: Survival

Structure (SMILES) | Killed [1] [%] | viability at 100 µM [2] [%] | Survival [3] [%] | Survival [4] [%] | Survival [5] [%] | Lambda-em [6] [nm] | Lambda-ex [6] [nm] | Lambda-em [7] | Lambda-ex [7] | Tm [7] [°C] | ΔTm [7] [°C] | Cell kill % [8] [%] | Cell kill % [9] [%] | Lysis [10] [%] | NA [11] | Protection [12] [%] | Protection [13] [%] | Protection [14] [%] | viability at 100 µM [15] [%]
CCOc1ccc(-c2nc3cc(-c4nc5cc(N6CCN(C)CC6)ccc5[nH]4)ccc3[nH]2)cc1 | 35 | 10 | 15 | 10 | 15 | 500 | 340 | 484 nm | 354 nm | 76 | 6 | 55 | 90 | 77 |  |  |  |  | 
COc1ccc(-c2nc3cc(-c4nc5cc(N6CCN(C)CC6)ccc5[nH]4)ccc3[nH]2)cc1OC |  |  |  |  |  | 500 | 340 | 484 nm | 354 nm | 76.4 | 6.4 |  | 27 |  | No effect on the proliferation kinetics of BMG-1 cells | 82 | 100 | 84 | 73
COc1cc(-c2nc3cc(-c4nc5cc(-c6nc7cc(N8CCN(C)CC8)ccc7[nH]6)ccc5[nH]4)ccc3[nH]2)ccc1O |  | 92 | 100 | 24 | 37 | 500 | 350 | 418 nm and 441 nm | 356 nm and 391 nm | 78 | 8 |  |  |  | No effect on the proliferation kinetics of BMG-1 cells | 37 |  | 100 | 
